Among the data in ChEMBL document CHEMBL1151226, “New bioactive prenylflavonoids and dibenzocycloheptene derivative from roots of Dendrolobium lanceolatum” (J Nat Prod, 2004) are IC50, MIC and Activity values, retold here.

Molecules are shown by their SMILES. In brackets after ≈: the same amount, converted by molar mass. Activity calls are given as the source filed them. The rule behind the calls is not given here.

Experiment [1] relates to Plasmodium falciparum. The experiment can be described thus: Antiplasmodial activity against multidrug-resistant Plasmodium falciparum K1 as [3H]hypoxanthine uptake. The class given is functional, organism-based. The procedure, abridged: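 P. falciparum K1 (multidrug-resistant) maintained in culture by the Trager–Jensen method. Microculture radioisotope technique, with growth read as in vitro [3H]-hypoxanthine uptake by the parasites. IC50 is the concentration giving 50% reduction in parasite growth. Artemisinin was the reference standard.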

Experiment [2] has as its system Mycobacterium tuberculosis. The experiment can be described thus: Antimycobacterial activity against Mycobacterium tuberculosis H37Ra by alamar blue assay. The class given is functional. The procedure, abridged:
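M. tuberculosis H37Ra tested in the Microplate Alamar Blue Assay (MABA). Isoniazid and kanamycin sulfate were the reference drugs.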

A short description of experiment [3]: Cytotoxicity against human BC cells. The class given is functional, cell-based. Put shortly:
(§1)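 Human epidermoid carcinoma (KB) and human breast cancer (BC) cell lines assessed by a colorimetric cytotoxicity method following Skehan and co-workers. Ellipticine was the reference substance.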

For experiment [4], the system named is KB. The experiment can be described thus: Cytotoxicity against human KB cells. Format: functional, cell-based. Put shortly: as §1
For experiment [5], the system named is NCI-H187. The experiment can be described thus: Cytotoxicity against human NCI-H187 cells. The class given is functional, cell-based. Put shortly: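 Human small cell lung cancer NCI-H187 cell line, assayed by the colorimetric method of Skehan and co-workers. Ellipticine served as the reference substance.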
Another experiment concerns BC. Nature of the experiment: Cytotoxicity against human BC cells at 20 ug/ml. Format: functional, cell-based.
The test system of experiment [6] is KB. Nature of the experiment: Cytotoxicity against human KB cells at 20 ug/ml. The class given is functional, cell-based.
The subject of experiment [7] is NCI-H187. Nature of the experiment: Cytotoxicity against human NCI-H187 cells at 20 ug/ml. Format: functional, cell-based.
The test system of experiment [8] is Plasmodium falciparum. Nature of the experiment: Antiplasmodial activity against multidrug-resistant Plasmodium falciparum K1 at 20 ug/ml as [3H]hypoxanthine uptake. The class given is functional, organism-based.

What is called IC50 is the concentration at which inhibition is half-maximal. A high value points to weaker potency. What is called MIC is the lowest concentration that inhibits growth of the organism. With `CC(C)=CCc1c([C@@H]2CC(=O)c3c(O)cc(O)c(CC=C(C)C)c3O2)cc2c(c1O)OC(C)(C)C=C2`, the 50% inhibitory concentration (IC50) worked out at 2.6 mg/L (≈ 5.3 µM) in the experiment on Plasmodium falciparum [1], 1.7 mg/L (≈ 3.47 µM) in experiment [3], 1.2 mg/L (≈ 2.45 µM) with KB [4] and 0.6 mg/L (≈ 1.22 µM) in the experiment with NCI-H187 [5]. In experiment [2], the MIC turned out to be 6.3 mg/L (≈ 12.8 µM).

As to `C[C@@H]1CC[C@H]2[C@@H](C)C(=O)O[C@@H]3O[C@@]4(C)CC[C@@H]1[C@]32OO4` [ARTEMISININ], 0.001 mg/L (≈ 0.00354 µM) corresponded to half-maximal inhibition in the experiment with Plasmodium falciparum [1] (IC50).

Turning to `COc1cc2c(c(CC=C(C)C)c1O)O[C@H](c1ccc(O)c(O)c1CC=C(C)C)CC2`, the IC50 in the experiment with Plasmodium falciparum [1] stood at 3.1 mg/L (≈ 7.3 µM). For the same compound, the minimal inhibitory concentration (MIC) in [2] stood at 25 mg/L (≈ 58.9 µM). For the same compound, the outcome in the experiment on BC, with KB [6] and in the experiment with NCI-H187 [7] was inactive.

Consider `NC[C@H]1O[C@H](O[C@H]2[C@H](O)[C@@H](O[C@H]3O[C@H](CO)[C@@H](O)[C@H](N)[C@H]3O)[C@H](N)C[C@@H]2N)[C@H](O)[C@@H](O)[C@@H]1O.O=S(=O)(O)O` [KANAMYCIN SULFATE], for which the minimum inhibitory concentration (MIC) in experiment [2] was found to be 2 mg/L.

`COc1cc2c(cc1O)-c1cc(O)c(OC)c(OC)c1C=CC2`: inhibition of growth in experiment [2] (MIC) required 50 mg/L (≈ 159 µM). Besides, the result in the experiment on BC, in the experiment on Plasmodium falciparum [8], in the experiment on KB [6] and in the experiment with NCI-H187 [7] was inactive.

For `CC1(C)C=Cc2c(ccc3c2O[C@H](c2ccc(O)cc2)CC3)O1`, 25 mg/L (≈ 81.1 µM) was the least that counted as inhibitory in [2] (MIC). For the same compound, the outcome with BC, in the experiment with Plasmodium falciparum [8], with KB [6] and with NCI-H187 [7] was inactive.

In the case of `Cc1c2ccncc2c(C)c2c1[nH]c1ccccc12` [ELLIPTECINE], the IC50 (in experiment [3]; in the experiment with KB [4]; in the experiment with NCI-H187 [5]) was 0.4 mg/L (≈ 1.62 µM) each time.

Regarding `NNC(=O)c1ccncc1` [ISONIAZID], the MIC in experiment [2] came out at 0.04 mg/L (≈ 0.292 µM).

On to `COc1ccc([C@@H]2CC(=O)c3c(O)cc(O)c(CC=C(C)C)c3O2)c(CC=C(C)C)c1O`, for which the IC50 in the experiment with Plasmodium falciparum [1] was found to be 3.3 mg/L (≈ 7.53 µM); in the experiment on NCI-H187 [5] it was 8.1 mg/L (≈ 18.5 µM). Further, the MIC in experiment [2] stood at 12.5 mg/L (≈ 28.5 µM). For the same compound, the result in the experiment on BC and in the experiment with KB [6] was inactive.
